Test results reported in ChEMBL document CHEMBL1145748, “Nonpeptide alphavbeta3 antagonists. 8. In vitro and in vivo evaluation of a potent alphavbeta3 antagonist for the prevention and treatment of osteoporosis” (J Med Chem, 2003).

What was measured:
[1] = biological target: Integrin alpha-V/beta-3 (Homo sapiens, UniProt P05106+P06756); assay: Inhibition of alphaV-beta3 integrin binding; format: protein-complex assay
Summary of the method: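 Scintillation-proximity assay. Displacement of a 125I-labelled iodobenzenesulfonylamino naphthyridine propionic acid radioligand from purified recombinant human αvβ3 is measured.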

[2] = Partition coefficient (logP); format: physicochemical; details: octanol/water
Summary of the method: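 Partitioning between octanol and pH 7.4 buffer.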

[3] = Half life of compound was determined in dog; format: ADME, organism-based, Canis lupus familiaris; details: in vivo
Summary of the method: (§1)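 Dogs given 0.2 mpk iv and 1 mpk po, in water; bioavailability, clearance and half-life taken from the plasma PK profile.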

[4] = Plasma clearance in dog was determined; format: ADME, organism-based, Canis lupus familiaris; summary of the method: as §1
[5] = Percent binding of compound towards human plasma protein was determined; format: ADME, cell-free
Summary of the method: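 Human plasma, diluted, with ultrafiltration in pH 7.4 buffer at room temperature. Solutions analyzed by HPLC; high-throughput format.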

[6] = Bioavailability in dog; format: ADME, organism-based, Canis lupus familiaris; details: in vivo; summary of the method: as §1
[7] = species: Rattus norvegicus; assay: Inhibitory effect of 30 mpk compound b.i.d. for 28 days was determined by bone mineral density in ovariectomized female rat; format: functional
Summary of the method: (§2)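 Female rats ovariectomized and, within 24 h, dosed orally b.i.d. for 28 days (n = 10/group), with sham and OVX-vehicle groups. BMD measured by DXA at the distal femoral metaphysis and central femur. Result expressed as DFM:central BMD ratio (mean ± SEM).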

[8] = species: Rattus norvegicus; assay: Inhibitory effect of 10 mpk compound b.i.d. for 28 days was determined by bone mineral density in ovariectomized female rat; format: functional; summary of the method: as §2
[9] = Plasma clearance in rat was determined; format: ADME, organism-based
[10] = Half life of compound was determined in rat; format: ADME, organism-based; details: in vivo
[11] = Bioavailability in rat; format: ADME, organism-based; details: in vivo
[12] = Plasma clearance in rhesus monkey was determined; format: ADME, organism-based; details: cercopithecidae
[13] = Selectivity for alphaV-beta3 over alphaV-beta5 integrins; parameters: species or system Homo sapiens
Summary of the method: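 αvβ3 binding is measured by SPA displacement of a 125I-iodobenzenesulfonylamino radioligand from purified recombinant human αvβ3. The αvβ5 counterscreen uses the same radioligand displaced from purified recombinant αvβ5 in a similar SPA.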

[14] = Half life of compound was determined in rhesus monkey; format: ADME; details: cercopithecidae, in vivo
[15] = species: Rattus norvegicus; assay: distal femoral metaphysis bone mineral density in young male rat after constant infusion of compound was determined; format: functional
Summary of the method: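 Growing male Sprague–Dawley rats (160 g) treated 10 days. Compound at 60 mg/mL in water with <1 equiv 1 N HCl, given by implanted subcutaneous osmotic minipump to a steady-state concentration of 800 nM (n = 15). PK checked in 3 parallel rats. Alendronate control 0.005 mpk sc qd. Right femur excised, stored in 70% ethanol, DFM BMD by DXA.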

[16] = Bioavailability of compound was determined in rhesus monkey; format: ADME, organism-based, Macaca mulatta; details: in vivo

Chain of Integrin alpha-V/beta-3 (P05106 27-788 limits assumed): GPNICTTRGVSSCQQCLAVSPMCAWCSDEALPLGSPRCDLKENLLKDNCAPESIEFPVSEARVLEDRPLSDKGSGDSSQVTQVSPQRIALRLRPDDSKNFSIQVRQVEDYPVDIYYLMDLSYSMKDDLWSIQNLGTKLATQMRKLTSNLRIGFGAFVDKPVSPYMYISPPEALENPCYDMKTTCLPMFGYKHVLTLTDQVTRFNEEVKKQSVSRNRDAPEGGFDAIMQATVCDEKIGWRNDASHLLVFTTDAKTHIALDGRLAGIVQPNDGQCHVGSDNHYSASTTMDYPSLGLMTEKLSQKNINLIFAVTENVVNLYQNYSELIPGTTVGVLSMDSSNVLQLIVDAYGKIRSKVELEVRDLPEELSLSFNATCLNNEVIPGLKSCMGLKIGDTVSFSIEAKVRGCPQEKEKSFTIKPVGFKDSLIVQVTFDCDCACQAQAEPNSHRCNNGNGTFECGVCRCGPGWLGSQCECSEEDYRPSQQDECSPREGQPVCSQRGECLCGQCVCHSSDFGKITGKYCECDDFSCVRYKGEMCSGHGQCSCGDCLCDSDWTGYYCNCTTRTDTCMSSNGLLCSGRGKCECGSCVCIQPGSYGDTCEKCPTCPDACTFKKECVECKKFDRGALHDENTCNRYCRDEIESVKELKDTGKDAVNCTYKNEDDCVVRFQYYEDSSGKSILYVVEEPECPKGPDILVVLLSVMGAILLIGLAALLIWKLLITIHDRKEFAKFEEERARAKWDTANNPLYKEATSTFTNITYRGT
Chain of Integrin alpha-V/beta-3 (P06756 31-889 limits assumed): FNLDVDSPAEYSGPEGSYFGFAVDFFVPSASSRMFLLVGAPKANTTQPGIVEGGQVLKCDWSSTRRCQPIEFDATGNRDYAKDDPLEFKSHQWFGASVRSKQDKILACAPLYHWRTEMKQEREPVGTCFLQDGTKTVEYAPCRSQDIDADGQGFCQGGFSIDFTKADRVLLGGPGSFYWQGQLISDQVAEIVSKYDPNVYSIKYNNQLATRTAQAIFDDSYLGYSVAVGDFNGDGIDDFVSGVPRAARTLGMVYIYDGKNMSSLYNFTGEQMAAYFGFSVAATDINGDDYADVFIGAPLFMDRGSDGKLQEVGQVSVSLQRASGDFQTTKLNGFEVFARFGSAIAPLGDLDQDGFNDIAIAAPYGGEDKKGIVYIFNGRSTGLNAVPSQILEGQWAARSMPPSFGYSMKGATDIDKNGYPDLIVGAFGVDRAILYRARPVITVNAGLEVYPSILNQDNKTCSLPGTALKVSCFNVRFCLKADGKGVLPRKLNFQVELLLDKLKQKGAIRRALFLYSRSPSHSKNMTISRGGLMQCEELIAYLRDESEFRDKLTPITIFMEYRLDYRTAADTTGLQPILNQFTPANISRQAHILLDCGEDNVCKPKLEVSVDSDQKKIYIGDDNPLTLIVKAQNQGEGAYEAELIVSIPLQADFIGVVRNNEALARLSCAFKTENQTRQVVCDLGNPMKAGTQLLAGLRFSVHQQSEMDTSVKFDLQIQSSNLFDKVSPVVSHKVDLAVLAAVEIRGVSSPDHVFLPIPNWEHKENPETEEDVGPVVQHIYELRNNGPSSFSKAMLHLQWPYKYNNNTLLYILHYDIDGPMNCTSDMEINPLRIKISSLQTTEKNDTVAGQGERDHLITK
Chain of Integrin alpha-V/beta-3 (P06756 891-1048 limits assumed): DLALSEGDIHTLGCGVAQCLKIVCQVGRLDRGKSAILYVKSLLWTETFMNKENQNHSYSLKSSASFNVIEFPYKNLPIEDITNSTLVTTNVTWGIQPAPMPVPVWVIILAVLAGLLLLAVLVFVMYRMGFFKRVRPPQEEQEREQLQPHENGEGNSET

| SMILES | IC50 [1] [nM] | logP [2] | half-life [3] [min] | clearance [4] [mL/min/kg] | Plasma protein binding [5] [%] | bioavailability [6] [%] | other results |
| --- | --- | --- | --- | --- | --- | --- | --- |
| COc1ccc([C@H](CC(=O)O)N2CCN(CCCc3ccc4c(n3)NC(=O)CC4)C2=O)cn1 | 141 | – | – | – | – | – | – |
| COc1ccc([C@H](CC(=O)O)N2CCN(CCC(=O)c3ccc4c(n3)NCCC4)C2=O)cn1 | 3 | – | – | – | – | – | – |
| O=C(O)C[C@@H](c1cccnc1)N1CCN(CCCc2ccc3c(n2)NCCC3)C1=O | 0.25 | -0.55 | 54 | 70 | 61 | 10 | – |
| COc1ccc([C@H](CC(=O)O)N2CCN(CCCc3ccc4c(n3)NCCC4)C2=O)cc1F | 0.35 | 0.82 | 156 | 5.1 | 95 | 94 | – |
| COc1ccc([C@H](CC(=O)O)N2CCN(CCCc3ccc4c(n3)NC(O)CC4)C2=O)cn1 (some centres not stated) | 0.4 | – | – | – | – | – | – |
| COc1ccc([C@H](CC(=O)O)N2CCN(CCCc3ccc4c(n3)NCCC4)C2=O)cn1 | 0.08 | 0.21 | 210 | 6.4 | 88 | 64 | DFM:central BMD ratio [7]: 0.951; DFM:central BMD ratio [8]: 0.908; clearance [9]: 47 mL/min/kg; half-life [10]: 180 min; bioavailability [11]: 26%; clearance [12]: 9 mL/min/kg; IC50 [13]: 10 nM; half-life [14]: 120 min; BMD [15]: 142.2 mg cm**-2; bioavailability [16]: 74% |
| O=C(O)C[C@@H](c1ccc2c(c1)OCC2)N1CCN(CCCc2ccc3c(n2)NCCC3)C1=O | 0.1 | 0.8 | 162 | 4.1 | 98 | 75 | – |
